# Source: ChEMBL document CHEMBL5724801, “EUbOPEN Chemogenomics Library - Multiplex” (2024)
# “And” between values parts separate entries of the source, which are not always exact repeats. Equal values may be shown once.
# System: HEK-293T
# Assay: Multiplex assay against HEK293T
# Assay type: toxicity, cell-based
# Settings: human
# Summary of the method: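 Live cells were stained at seeding with Hoechst33342, BioTracker Green Microtubule Cytoskeleton Dye, MitoTracker Red and Annexin V Alexa Fluor 680. Following compound addition, they were imaged on a CQ1 microscope at 37°C and 5% CO2 and gated by CellPathfinder machine learning into Hoechst high-intensity objects or normal cells, with normal cells split into healthy, pyknosed or fragmented nuclei and pyknosed cells into mitotic or apoptotic. Tubulin, mitochondrial-mass and membrane-permeability phenotypes are per cents of healthy-nucleus cells.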
# [1] = 12 h, 1 µM, compound concentration 1 uM
# [2] = 12 h, 10 µM, compound concentration 10 uM
# [3] = 24 h, 1 µM, compound concentration 1 uM
# [4] = 24 h, 10 µM, compound concentration 10 uM
# [5] = 48 h, 1 µM, compound concentration 1 uM
# [6] = 48 h, 10 µM, compound concentration 10 uM
compound,measurement,setting,value
Cl.NCCc1ccc(O)c(O)c1 [DOPAMINE HYDROCHLORIDE],Population Apoptotic (%),[1],31% and 54%
same,Population Fragmented Nuclei (%),[1],6% and 7%
same,Population Healthy Nuclei (%),[1],77% and 78%
same,Population Hoechst High Intensity Objects (%),[1],10% and 6%
same,Population Membrane Permeable-Phenotype (%),[1],0%
same,Population Mitochondria Different-Phenotype (%),[1],54% and 58%
same,Population Mitotic Cells (%),[1],68% and 46%
same,Population Normal (%),[1],89% and 93%
same,Population Pyknosed Nuclei (%),[1],16% and 14%
same,Population Tubulin-Different-Phenotype (%),[1],36% and 18%
same,Total Cell Count,[1],324 and 372
same,Population Apoptotic (%),[2],46% and 37%
same,Population Fragmented Nuclei (%),[2],5%
same,Population Healthy Nuclei (%),[2],77% and 83%
same,Population Hoechst High Intensity Objects (%),[2],6% and 5%
same,Population Membrane Permeable-Phenotype (%),[2],0%
same,Population Mitochondria Different-Phenotype (%),[2],57% and 51%
same,Population Mitotic Cells (%),[2],53% and 62%
same,Population Normal (%),[2],93% and 94%
same,Population Pyknosed Nuclei (%),[2],17% and 11%
same,Population Tubulin-Different-Phenotype (%),[2],43% and 23%
same,Total Cell Count,[2],344 and 413
same,Population Apoptotic (%),[3],44% and 20%
same,Population Fragmented Nuclei (%),[3],9% and 8%
same,Population Healthy Nuclei (%),[3],76% and 85%
same,Population Hoechst High Intensity Objects (%),[3],4% and 5%
same,Population Membrane Permeable-Phenotype (%),[3],1% and 0%
same,Population Mitochondria Different-Phenotype (%),[3],40% and 46%
same,Population Mitotic Cells (%),[3],55% and 79%
same,Population Normal (%),[3],95% and 94%
same,Population Pyknosed Nuclei (%),[3],13% and 5%
same,Population Tubulin-Different-Phenotype (%),[3],19% and 11%
same,Total Cell Count,[3],451 and 478
same,Population Apoptotic (%),[4],39% and 38%
same,Population Fragmented Nuclei (%),[4],7% and 9%
same,Population Healthy Nuclei (%),[4],79% and 83%
same,Population Hoechst High Intensity Objects (%),[4],5%
same,Population Membrane Permeable-Phenotype (%),[4],0%
same,Population Mitochondria Different-Phenotype (%),[4],36% and 40%
same,Population Mitotic Cells (%),[4],60% and 61%
same,Population Normal (%),[4],94%
same,Population Pyknosed Nuclei (%),[4],12% and 7%
same,Population Tubulin-Different-Phenotype (%),[4],23% and 15%
same,Total Cell Count,[4],393 and 533
same,Population Apoptotic (%),[5],19% and 23%
same,Population Fragmented Nuclei (%),[5],14% and 10%
same,Population Healthy Nuclei (%),[5],78% and 81%
same,Population Hoechst High Intensity Objects (%),[5],4%
same,Population Membrane Permeable-Phenotype (%),[5],1% and 0%
same,Population Mitochondria Different-Phenotype (%),[5],23% and 20%
same,Population Mitotic Cells (%),[5],80% and 76%
same,Population Normal (%),[5],95%
same,Population Pyknosed Nuclei (%),[5],7%
same,Population Tubulin-Different-Phenotype (%),[5],14% and 7%
same,Total Cell Count,[5],785 and 638
same,Population Apoptotic (%),[6],30% and 17%
same,Population Fragmented Nuclei (%),[6],14% and 12%
same,Population Healthy Nuclei (%),[6],79% and 83%
same,Population Hoechst High Intensity Objects (%),[6],3% and 1%
same,Population Membrane Permeable-Phenotype (%),[6],0%
same,Population Mitochondria Different-Phenotype (%),[6],24% and 17%
same,Population Mitotic Cells (%),[6],70% and 82%
same,Population Normal (%),[6],96% and 98%
same,Population Pyknosed Nuclei (%),[6],6% and 4%
same,Population Tubulin-Different-Phenotype (%),[6],13% and 7%
same,Total Cell Count,[6],660 and 859
CNC[C@H](O)c1ccc(O)c(O)c1 [EPINEPHRINE],Population Apoptotic (%),[1],20% and 56%
same,Population Fragmented Nuclei (%),[1],6%
same,Population Healthy Nuclei (%),[1],81%
same,Population Hoechst High Intensity Objects (%),[1],7% and 6%
same,Population Membrane Permeable-Phenotype (%),[1],0%
same,Population Mitochondria Different-Phenotype (%),[1],31% and 65%
same,Population Mitotic Cells (%),[1],80% and 43%
same,Population Normal (%),[1],92% and 93%
same,Population Pyknosed Nuclei (%),[1],11%
same,Population Tubulin-Different-Phenotype (%),[1],26% and 27%
same,Population Apoptotic (%),[2],55% and 56%
same,Population Fragmented Nuclei (%),[2],12% and 11%
same,Population Healthy Nuclei (%),[2],75% and 61%
same,Population Membrane Permeable-Phenotype (%),[2],1% and 0%
same,Population Mitochondria Different-Phenotype (%),[2],65% and 62%
same,Population Mitotic Cells (%),[2],44% and 43%
same,Population Normal (%),[2],90% and 59%
same,Population Pyknosed Nuclei (%),[2],11% and 26%
same,Population Tubulin-Different-Phenotype (%),[2],39% and 25%
same,Population Apoptotic (%),[3],19% and 36%
same,Population Fragmented Nuclei (%),[3],9%
same,Population Healthy Nuclei (%),[3],80%
same,Population Hoechst High Intensity Objects (%),[3],5% and 7%
same,Population Membrane Permeable-Phenotype (%),[3],0% and 1%
same,Population Mitochondria Different-Phenotype (%),[3],25% and 41%
same,Population Mitotic Cells (%),[3],80% and 63%
same,Population Normal (%),[3],94% and 92%
same,Population Pyknosed Nuclei (%),[3],9% and 10%
same,Population Tubulin-Different-Phenotype (%),[3],21% and 18%
same,Population Apoptotic (%),[4],50% and 80%
same,Population Fragmented Nuclei (%),[4],13% and 11%
same,Population Healthy Nuclei (%),[4],75% and 71%
same,Population Membrane Permeable-Phenotype (%),[4],0%
same,Population Mitochondria Different-Phenotype (%),[4],50% and 43%
same,Population Mitotic Cells (%),[4],50% and 19%
same,Population Normal (%),[4],91% and 60%
same,Population Pyknosed Nuclei (%),[4],11% and 17%
same,Population Tubulin-Different-Phenotype (%),[4],36% and 25%
same,Population Apoptotic (%),[5],16% and 35%
same,Population Fragmented Nuclei (%),[5],11% and 12%
same,Population Healthy Nuclei (%),[5],81% and 78%
same,Population Hoechst High Intensity Objects (%),[5],3%
same,Population Membrane Permeable-Phenotype (%),[5],1%
same,Population Mitochondria Different-Phenotype (%),[5],13% and 24%
same,Population Mitotic Cells (%),[5],83% and 64%
same,Population Normal (%),[5],96%
same,Population Pyknosed Nuclei (%),[5],7% and 8%
same,Population Tubulin-Different-Phenotype (%),[5],9% and 15%
same,Population Apoptotic (%),[6],33% and 69%
same,Population Fragmented Nuclei (%),[6],21% and 17%
same,Population Healthy Nuclei (%),[6],72% and 67%
same,Population Membrane Permeable-Phenotype (%),[6],0%
same,Population Mitochondria Different-Phenotype (%),[6],25% and 34%
same,Population Mitotic Cells (%),[6],66% and 30%
same,Population Normal (%),[6],96% and 78%
same,Population Pyknosed Nuclei (%),[6],5% and 14%
same,Population Tubulin-Different-Phenotype (%),[6],11% and 13%
